# Bioassay records from PubChem BioAssay.
# CSC inhib: blocks cancer stem cells; cancer stem cell-like cells viability, luminescence; inhibition, % at 7.5 µM; 1.1% of 300,000 active; AID 2717; in the data active means inhibition above about 75%; inconclusive means no clear call, values can overlap the other calls; tested in HMLE shEcad cells
# PolyA inhibitor: yeast polyadenylation inhibition; activity score, % at 12 µM; 0.02% of 300,000 active; S. cerevisiae SKY197-pL101 polyadenylation reporter, beta-gal luminescence; efflux-impaired pdr1/pdr3 knockout yeast; score 100 = 6 SD above DMSO;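 active means lowest replicate activity score at least 50, where 100 means six control SD above control mean; inconclusive means lowest score under 50 but half or more replicates reach 50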;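 further: yeast exposed to compound for 9 h at 30 °C; higher score means more reporter readthrough which indicates perturbed polyadenylation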
# Calb FLC: affects C. albicans growth with fluconazole; C. albicans CaCi-2 (fluconazole-resistant clinical isolate) + fluconazole, Alamar Blue growth, 48 h; growth inhibition, % (no concentration beside the values); 0.57% of 300,000 active; AID 1979;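 active means growth inhibition above about 58% in most replicates, limit read from the data, passing the limit was not always enough; inconclusive means exactly half the replicates above a set limit; inactive means most replicates below a set limit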;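 further: all wells also contain fluconazole at 8 µg/ml as a sub-toxic cotreatment; 0% = median of DMSO wells and 100% = median of geldanamycin control wells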
# Beta cell apopt: blocks beta cell apoptosis | INS-1E cytokine-induced death, ATP luminescence, 48 h; percent of positive-control rescue, neutral wells zero | protection from apoptosis, % (concentration not given with the values) | 0.8% of 300,000 active | AID 435005;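 active means Every replicate reaches about 75%, or at least half do and their mean reaches it too, limit read from the data; inconclusive means At least half of replicates reach the limit but their mean does not; inactive means Under half of replicates reach the limit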;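 further: 0% = cytokine-treated negative control wells and 100% = positive control rescue; higher means more ATP so stronger rescue from cytokine killing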
# T cruzi repl: T. cruzi replication inhibition; T. cruzi beta-gal in NIH3T3, luminescence, 90 h; inhibition, % (test concentration not listed); 1.4% of 300,000 active; AID 1885;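 active means mean inhibition across valid replicates above about 55%, limit read from the data; inconclusive means mean below that limit but half or more replicates reach it; inactive means mean below it, under half of replicates reach it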;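 further: signal also drops with host cell toxicity which is not excluded here; 0% = plate median of DMSO wells and 100% = zero luminescence signal; higher percent means less beta-gal luminescence so fewer parasites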
#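 System: mouse NIH/3T3 fibroblasts infected with β-gal-expressing T. cruzi Tulahuen C4 / Input: NIH/3T3 cells, 5,000 per well / Buffer or medium: Low-serum DMEM with 2% FBS / Probe or stimulus: 5000 reporter trypomastigotes per well / Schedule: ≥90 h infection period, 3 h prior cell attachment / Measured by: GalScreen luminescence, 60 min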
# HIF act: HIF pathway transcriptional activation | U2OS HRE-luciferase reporter, luminescence; normalized: DMSO 0%, desferrioxamine 100% | activation, % at 7.5 µM (by protocol) | 0.32% of 300,000 active;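 active means mean activation of at least 10% of the iron chelator positive control signal, with at least half of replicates also reaching 10%; inconclusive means mean and replicate majority disagree about reaching 10%; inactive means mean and most replicates under 10%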
# Numbers without * were called inactive; ? = inconclusive; nt = no result shown. A selection: hits, their analogues and other compounds. The true share with any hit is near 3.1%.
SMILES,CSC inhib,PolyA inhibitor,Calb FLC,Beta cell apopt,T cruzi repl,HIF act
CCN=c1scc(C)n1/N=C/c1cc(Br)c(O)c(Br)c1,50,-16,44,7,3,-1
O=[N+]([O-])c1ccc(N=Nc2ccc(O)cc2O)cc1,83*,-18,10,67,45,0
CCN1CCN(CCOc2cccc(Cl)c2Cl)CC1,8,0,8,nt,78*,0
Cc1cc(-n2cnnn2)cc(C)c1S(=O)(=O)NCCOc1ccccc1,nt,?,1,nt,-6,0
Cc1c(C#N)c(N=CN(C)C)c(C(=O)c2ccc(Br)cc2)n1-c1ccc(Cl)cc1,-7,6,14,10,57*,-1
Cc1ccc2c(c1)c1c(n2CC(O)CNC(CO)(CO)CO)CCCC1 (stereo unspecified),-13,7,3,0,-2,nt
CCCNC(=O)c1ccc2c(=O)c(O)c(-c3ccc(OC)cc3)[nH]c2c1,29,-7,82*,0,-32,1
Cc1ccc(SCCN2CCN(Cc3ccccc3)CC2)cc1,43,-10,-22,1,73*,-15
Fc1ccc(-c2csc(-c3ccncc3)n2)cc1,5,-25,10,-7,32,0
CN(C)/C=C(\C#N)S(=O)(=O)c1ccc(Cl)cc1,-6,6,-6,2,2,0
O=[N+]([O-])c1c(N2CCN(CCO)CC2)nc2ccccn12,-3,0,-2,-4,-6,-25
Cc1cc(C)c(CN2CCN(C(=O)Cn3cnc4c(OCc5ccccc5)ncnc43)CC2)c(C)c1,nt,nt,nt,77*,nt,nt
COc1cccc(-c2sc3ccc(OC)cc3c2C#CC2(O)CCCCC2)c1,105*,nt,nt,-14,nt,nt
CS(=O)(=O)c1ncc(Cl)c(C(=O)Nc2ccc(OC(F)F)cc2)n1,135*,-7,1,?,55*,-2
O=C(O)c1cccc(Nc2nc(-c3ccc([N+](=O)[O-])cc3)nc3ccccc23)c1,12,4,0,-1,-4,2
CN(C)S(=O)(=O)Oc1cccc(C(=O)Nc2ccc(Cl)cc2)c1,10,-15,87*,2,17,3
CCOC(=O)N1CCN(c2ccc(Cl)c(Cl)c2)CC1,5,-5,-22,-3,-10,107*
COc1cc2[nH]c(=O)n3nc(-c4ccccc4)nc3c2cc1OC,-9,0,0,0,21,1
Cc1ccccc1NC1=C/C(=N\S(=O)(=O)c2cccs2)c2ccccc2C1=O,-8,-50,34,98*,57*,-7
Nc1sc(-c2ccccc2)n[n+]1Cc1cccc2cccnc12,11,-2,30,10,60*,2
O=C(Cc1ccc(O)cc1)N/N=C/c1cccnc1,3,nt,102*,6,nt,nt
O=C(Nc1ccccc1N1CCOCC1)c1ccc(S(=O)(=O)NCc2ccco2)cc1,-9,nt,108*,1,nt,nt
CCOC(=O)c1c(S(=O)(=O)NCC(=O)Nc2cc(C)ccc2OC)c(C)n(C)c1C,-6,-14,-6,-3,-1,0
O=C(COC(=O)Cc1ccc(S(=O)(=O)N2CCCCC2)s1)Nc1ccc2c(c1)OCO2,-11,-4,0,1,-2,25*
CCOC(=O)C1=C(c2ccccc2)N=c2s/c(=C\c3ccco3)c(=O)n2C1c1cccs1 (stereo unspecified),nt,0,7,nt,-5,0
O=C(Cc1csc(-c2ccccc2)n1)NCC(=O)Nc1ccc(F)c(F)c1F,-2,nt,nt,0,nt,nt
O=C(CNc1cccc2ccccc12)N/N=C/c1ccc([N+](=O)[O-])o1,13,-28,37,118*,83*,0
Cc1ccc(NC(=O)c2nc[nH]c2C(=O)NCCCCNC(=O)c2[nH]cnc2C(=O)Nc2ccc(C)cc2)cc1,nt,nt,nt,15,nt,nt
O=C(NCc1ccc(F)cc1)c1ccc(CS(=O)(=O)Cc2ccccc2F)o1,-7,2,95*,3,4,0
O=C(N/N=C/c1c(O)n(Cc2ccccc2)c(=O)c2ccccc12)c1cccnc1,16,4,-3,3,5,-1
